PfM18AAP inh-1 – PfM18AAP inhibitors, malaria aminopeptidase, primary screen, biochemical, QFRET, recombinant enzyme; H-Glu-NHMec fluorogenic cleavage; inhibition, % at 7.35 µM; hit rate 1.2% among 290,000; AID 1822, 2009;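 active = inhibition above the campaign mean inhibition over all tested compounds plus 3 SD, cut at about 28% in these data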;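 also: 0% = plate median of test compound wells and 100% = 2 mM ZnCl2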
NS3 helicase inh – inhibitors of HCV NS3 helicase, primary screen, biochemical, Cy5 molecular beacon fluorescence; hit rate 0.56% among 290,000; inhibition, % at 10.9 µM; NS3 helicase DNA unwinding; AID 1800, 2009;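 active = inhibition above the mean of all tested compounds plus 3 SD, set per campaign, cut at about 35% in these data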;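 also: 0% = DMSO wells and 100% = thioflavine S control wells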
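assay system = NS3 helicase fragment of HCV | buffer or medium = MOPS pH 6.5, MgCl2, DTT, Tween20, BSA | timing = 60 min unwinding reaction at 25 °C after ATP addition | signal = Cy5 beacon fluorescence read at start and 1 h | read-out basis = % inhibition of unwinding | control set = low DMSO, high thioflavine S at 110 µM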
EBNA-1 inh – EBNA-1 DNA-binding inhibitors, primary screen, biochemical, fluorescence polarization | hit rate 0.34% among 300,000 | AID 1950, 2009 | inhibition, % at 14.8 µM; in the data active = inhibition above about 28%
ZTA counter – ZTA (EBV) inhibition in EBNA-1 counter-screen; inhibition, % at 11 µM; AID 2234; hit rate 0.15% among 320,000; ZTA-DNA binding, fluorescence polarization; P03206; in the data active = inhibition above about 33%
Target sequence (P03206 whole entry, looked up): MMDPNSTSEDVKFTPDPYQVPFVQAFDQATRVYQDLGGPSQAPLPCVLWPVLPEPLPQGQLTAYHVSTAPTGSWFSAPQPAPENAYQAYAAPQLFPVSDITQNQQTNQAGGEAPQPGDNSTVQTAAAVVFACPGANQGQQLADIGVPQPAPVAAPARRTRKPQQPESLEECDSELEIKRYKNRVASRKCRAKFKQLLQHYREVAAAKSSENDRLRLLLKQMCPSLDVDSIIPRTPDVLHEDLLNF
ALR H2O2 inh – inhibitors of human ALR sulfhydryl oxidase, primary screen, biochemical, H2O2 detection, HRP-luminol luminescence, single point; FAD-linked sulfhydryl oxidase ALR (Homo sapiens), P55789; hit rate 3.8% among 290,000; purified ALR, DTT oxidation; inhibition, % (no concentration beside the values);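 active = mean replicate inhibition above about 79%, with every replicate also reaching it, limit read from the data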
Target sequence (P55789 whole entry, looked up): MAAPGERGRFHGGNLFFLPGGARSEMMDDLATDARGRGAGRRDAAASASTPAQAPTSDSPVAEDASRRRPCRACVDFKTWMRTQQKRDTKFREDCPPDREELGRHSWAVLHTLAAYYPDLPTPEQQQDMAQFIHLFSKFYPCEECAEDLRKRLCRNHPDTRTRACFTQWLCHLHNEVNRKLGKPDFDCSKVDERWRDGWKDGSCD
HCV core dimer – inhibitors of HCV core protein dimerization, primary screen, biochemical, TR-FRET, high-throughput. TR-FRET GST/Flag-core106 dimerization, 1536-well. hit rate 0.33% among 300,000. inhibition, % at 5 µM;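 active = inhibition above the mean of all tested compounds plus 3 SD, set per screening campaign, cut at about 45% in these data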
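Assay system: GST-tagged and Flag-tagged HCV core protein residues 1-106 / Times: compound-protein-antibody incubation 4 h at 22.5 °C / Signal: time-resolved FRET, ex 340 nm, em 617 and 671 nm / Evaluation: % inhibition based on acceptor/donor emission ratio / Benchmarks: wells lacking GST-core106 and wells with excess unlabelled core106 / Repeats: singlicate, one well per compound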
PfM18AAP inh-2 – PfM18AAP inhibitors, malaria aminopeptidase, confirmation, biochemical, QFRET, recombinant enzyme, triplicate. hit rate 28% among 2,400. shares compounds with PfM18AAP inh-1. H-Glu-NHMec fluorogenic cleavage. inhibition, % at 7.35 µM;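 active = mean inhibition over replicate wells above the hit cutoff set for the earlier primary screen, cut at about 29% in these data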;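 also: 0% = median of test compound wells and 100% = 2 mM ZnCl2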
CTSL1 counter – cathepsin L1 inhibitors, retest, confirmation, counter-screen for PFM18AAP inhibitor project, biochemical, QFRET, triplicate; AID 2178, 2009; inhibition, % at 5.96 µM; 2,400 tested, under 10 active; purified cathepsin L1, Z-Leu-Arg-MCA fluorescence; shares compounds with PfM18AAP inh-1;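 active = average inhibition across replicates above the hit cutoff set in the earlier primary screen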;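 also: 0% = median of test compound wells and 100% = Z-Phe-Ala-diazomethylketone 1 µM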
The depositor's hits bear a star; x = no result given. The list is not random: actives were taken first. Their share in the collection is about 5.2%.

SMILES	PfM18AAP inh-1	NS3 helicase inh	EBNA-1 inh	ZTA counter	ALR H2O2 inh	HCV core dimer	PfM18AAP inh-2	CTSL1 counter
C=CCn1c(COc2ccccc2)nnc1SC(C)C(=O)N/N=C/c1cc(Cl)ccc1O (centres undefined)	14.8	3.3	8.5	11.9	-20.7	2.9	x	x
C=C(C)C1CC=C(C)/C(=N\NC(=S)Nc2ccc(C)cc2)C1 (centres undefined)	9.8	0.0	2.1	15.3	4.5	3.2	x	x
Cc1ccc(NC(=O)NNC(=O)c2cccs2)cc1	50.8*	-1.5	-0.5	7.5	-0.5	-10.7	27.0	2.6
O=C(O)c1ccc(Cn2cc(/C=C\[N+](=O)[O-])c3ccccc32)o1	39.3*	25.6	5.8	4.6	4.4	-1.3	-29.2	-3.8
NC(=S)NNC(=O)COc1ccccc1O	37.3*	-4.0	-7.2	-16.7	89.0*	-1.6	39.1*	-1.5
CN1CCN(C(=S)NC(=O)c2ccc(Br)cc2)CC1	-2.2	0.1	-1.7	-0.4	-1.7	1.1	x	x
Cn1c(CO)nc2cc(N)ccc21	38.9*	-5.6	11.4	-9.6	79.6*	-0.6	-45.2	0.9
COC(=O)C1=C(C)NC(=S)NC1c1ccc(-c2cc(Cl)ccc2Cl)o1 (centres undefined)	36.2*	7.1	9.0	20.7	-1.6	24.4	-55.4	8.7
Cc1sc2ccccc2[n+]1CC(=O)c1ccccc1	52.1*	7.3	-1.4	6.6	x	-3.6	11.1	-0.3
CCC(C(=O)NCCCN(CC)Cc1ccccc1)n1nc(C)c2sc3ccccc3c2c1=O (centres undefined)	-6.2	-23.8	-9.9	-11.5	-2.9	0.6	x	x
C=CCNC(=S)NNc1nc(N2CCCC2)nc(N2CCCC2)n1	54.0*	2.3	1.9	1.2	23.0	-2.9	20.0	-0.1
O=C1NC(=S)SC1=C1CCCC1	35.7*	35.8	8.5	-4.7	13.4	-1.9	-31.9	3.2
O=C(NNC(=S)Nc1ccccc1)Nc1ccccc1	53.1*	-12.2	-13.8	3.9	45.6	-3.8	17.8	-5.7
CCNC(=S)NNC(=O)c1cccs1	35.9*	2.0	-24.0	11.1	31.1	-5.7	12.8	1.1
O=C(Nc1ccc(F)c(Cl)c1)Nn1cnnc1	76.1*	23.8	-6.4	2.8	-8.5	-14.8	60.1*	-0.7
O=C(NCc1cccnc1)C(=O)NCC1CCCO1 (centres undefined)	2.9	-3.8	8.1	4.0	-13.0	-3.6	x	x
COc1ccc(/C(C)=N/Nc2nncc3ccccc23)cc1	-0.9	-11.3	11.7	11.4	-5.9	-2.5	x	x
O=C(Cc1c(F)cccc1Cl)Nc1ccccc1-c1ccccc1	4.1	-5.7	2.7	3.9	0.0	6.8	x	x
CN1CCN(C(=S)NC(=O)c2ccc(S(=O)(=O)N3CCOCC3)cc2)CC1	44.6*	7.8	2.0	-3.8	-10.5	0.8	14.6	1.7
Cc1ccc(C)c(NC(=S)Nc2cccc3cnccc23)c1	11.7	-8.8	-3.8	4.3	-36.7	-1.7	x	x
COc1cccc(-c2nc3c(c(=O)[nH]c(=O)n3Cc3ccccc3)n2CCO)c1OC(F)F	-4.0	13.3	-4.0	-7.5	-0.7	-2.6	x	x
COc1ccc(S(=O)(=O)N(C)C[C@H]2Oc3c(NS(=O)(=O)c4cn(C)cn4)cccc3C(=O)N([C@H](C)CO)C[C@@H]2C)cc1	x	x	x	x	-0.8	x	x	x
COc1ccc(OC)c(CNC(=O)C(C)n2nc(C)c3c(C)n(-c4ccccc4)nc3c2=O)c1 (centres undefined)	3.5	3.6	-0.3	-2.3	-4.6	4.2	x	x
Cc1c(O)ccc2c(CN3CCN(Cc4ccccc4)CC3)cc(=O)oc12	-0.7	-7.2	7.6	4.1	x	12.8	x	x
CNC(=S)/N=C(/Nc1ccccc1)c1ccccc1	43.7*	-13.9	-6.3	-16.7	x	-3.9	-28.3	-0.2
COc1ccc(C(=O)NNC2=CC(=O)CC(C)(C)C2)cc1OC	40.0*	-2.7	6.4	4.0	47.9	1.6	4.2	-4.1
COCCNC(=O)/C(C#N)=C/c1ccc(OC(=O)c2cccs2)c(OC)c1	-7.1	-13.5	x	x	x	x	x	x
